How the values were obtained:
Assay type in all cases: biochemical
[1] = biological target: T1, GBA2 (Homo sapiens, UniProt Q9HCG7); assay: In vitro apparent IC50, GBA2 overexpressing HEK293T lysate, 4-MU-β-Glc
T1 sequence (Q9HCG7 1-927): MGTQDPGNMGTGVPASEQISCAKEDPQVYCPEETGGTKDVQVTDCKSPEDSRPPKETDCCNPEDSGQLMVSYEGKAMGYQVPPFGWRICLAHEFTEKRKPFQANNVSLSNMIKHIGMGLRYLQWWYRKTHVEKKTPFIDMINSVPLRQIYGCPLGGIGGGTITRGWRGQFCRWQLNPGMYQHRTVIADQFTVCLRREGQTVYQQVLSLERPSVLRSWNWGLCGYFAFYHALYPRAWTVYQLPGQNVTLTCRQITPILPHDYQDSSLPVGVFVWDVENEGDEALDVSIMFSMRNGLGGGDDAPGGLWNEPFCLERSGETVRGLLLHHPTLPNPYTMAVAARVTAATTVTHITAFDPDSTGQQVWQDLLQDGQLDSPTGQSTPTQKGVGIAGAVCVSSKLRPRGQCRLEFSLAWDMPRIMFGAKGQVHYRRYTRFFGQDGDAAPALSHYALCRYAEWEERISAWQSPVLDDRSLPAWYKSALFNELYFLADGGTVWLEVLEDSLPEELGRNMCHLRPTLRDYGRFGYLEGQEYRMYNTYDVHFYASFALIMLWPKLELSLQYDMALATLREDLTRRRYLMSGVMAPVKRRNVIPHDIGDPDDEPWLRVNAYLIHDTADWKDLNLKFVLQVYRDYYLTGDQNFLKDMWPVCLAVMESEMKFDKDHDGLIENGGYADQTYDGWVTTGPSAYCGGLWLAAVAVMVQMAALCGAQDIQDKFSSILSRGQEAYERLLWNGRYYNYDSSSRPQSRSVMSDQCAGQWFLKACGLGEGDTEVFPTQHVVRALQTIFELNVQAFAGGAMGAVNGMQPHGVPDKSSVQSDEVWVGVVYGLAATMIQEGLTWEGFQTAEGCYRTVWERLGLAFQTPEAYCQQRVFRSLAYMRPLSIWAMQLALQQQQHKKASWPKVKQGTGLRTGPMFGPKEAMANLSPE
Method in brief: (§1)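 The enzyme source was GBA2-overexpressing HEK293T lysate or recombinant human GAA. It was preincubated 30 min at 37 °C with a range of test compound concentrations, then transferred into 4-MU glucoside substrate mixture to measure residual activity. Quenched with 1 M NaOH–glycine pH 10.3; 4-MU fluorescence at λex 366/λem 445 nm. Apparent IC50 is the mean of three technical replicates.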

[2] = biological target: T2, human α-glucosidase GAA (Homo sapiens, UniProt P10253); assay: Inhibition kinetics, recombinant GAA, 2,4-DNP-α-Glc
[3] = biological target: T3, human β-glucosidase GBA1 (Homo sapiens, UniProt P04062, R534H); assay: In vitro apparent IC50, recombinant GBA1
T3 sequence (P04062 40-536 R534H): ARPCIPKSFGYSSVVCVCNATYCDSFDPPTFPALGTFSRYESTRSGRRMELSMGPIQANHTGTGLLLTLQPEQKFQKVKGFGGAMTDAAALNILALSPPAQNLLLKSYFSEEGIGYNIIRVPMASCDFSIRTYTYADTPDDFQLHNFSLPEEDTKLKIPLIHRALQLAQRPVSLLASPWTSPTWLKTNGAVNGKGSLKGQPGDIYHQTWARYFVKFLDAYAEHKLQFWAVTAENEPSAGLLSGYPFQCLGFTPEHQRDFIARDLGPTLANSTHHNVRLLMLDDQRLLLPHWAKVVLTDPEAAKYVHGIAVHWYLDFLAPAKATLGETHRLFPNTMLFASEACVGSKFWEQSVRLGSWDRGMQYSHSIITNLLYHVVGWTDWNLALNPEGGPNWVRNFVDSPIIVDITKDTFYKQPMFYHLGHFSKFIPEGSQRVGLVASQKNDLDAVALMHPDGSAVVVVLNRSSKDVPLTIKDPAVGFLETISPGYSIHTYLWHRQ
Method in brief: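 Recombinant human GBA1 (Cerezyme) preincubated with a range of test compound concentrations for 30 min at 37 °C, then added to 4-MU-Glc substrate mixture to measure residual activity. Reaction quenched with 1 M NaOH–glycine (pH 10.3); 4-MU fluorescence read at λEX 366 / λEM 445 nm. Apparent IC50 is the mean of three technical replicates.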

[4] = biological target: T3, human β-glucosidase GBA1; assay: Inhibition kinetics, recombinant GBA1, 2,4-DNP-β-Glc; conditions: irreversible inhibition, 37 °C, pH 5.2
Method in brief: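 Recombinant human GBA1 preincubated with test compound for 0.5–8 min (fast inhibitors) or 0.5–360 min (slow), then added to 2,4-DNP-Glc. Residual rate taken from 400 nm absorbance versus a no-inhibitor control. kobs is the slope of −ln V/V0 versus time; kinact and KI come from a hyperbolic fit of kobs versus [I]. For fast inhibition (>50% after 30 s), kinact/KI is the linear slope at [I] ≪ KI.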

[5] = biological target: T2, human α-glucosidase GAA; assay: In vitro apparent IC50, recombinant GAA
Method in brief: as §1

IC50 [1]: 139 ± 60 nM
Ki [2]: > 500000 nM
IC50 [3]: 165 ± 4 nM
β-glucosidase GBA1 kinact [4]: 0.72 min^–1
IC50 [5]: > 100000 nM
SMILES: OC[C@@H]1[C@@H](O)[C@H](O)[C@@H](O)[C@@H]2O[C@H]12 [Compound 1, cyclophellitol, reference compound]

From publication PMC5532717 (ACS Central Science, 2017)
